Compound activity as filed in PubChem BioAssay.
Hits are enriched below; roughly 1.5% of the tested compounds scored in any of these assays.
APJ agonist – agonists of human APJ apelin receptor; 330,000 tested, 0.11% active; AID 2520; CHO-K1 APJ PathHunter beta-arrestin, luminescence; 0% DMSO wells, 100% apelin; P35414; activation, % at 20 µM;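 active = activation more than six SD over the plate average, tested at 20 µM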;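 also: 0% = DMSO alone and 100% = apelin-13 at 10 nM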
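Material: CHO-K1 APJ beta-arrestin complementation cell line; Input: cell density 1000 per well; Incubation: compound stimulation 90 min at 25 °C, detection 60 min; Signal: luminescence from split beta-galactosidase complementation, Galacton Star/Emerald II substrate; Controls: DMSO-only wells as negative, 10 nM Apelin-13 as positive control.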
APJ antag – antagonists of human APJ apelin receptor; P35414; CHO-K1 APJ beta-arrestin complementation, luminescence; inhibition, % at 20 µM; 330,000 tested, 0.32% active;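 active = inhibition above about 40% at 20 µM, limit read from the data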;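 also: cells challenged with 10 nM apelin-13 agonist together with compound; plate controls were apelin-13 plus DMSO wells for no effect and DMSO wells lacking apelin-13 for full effect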
CXCR6 inh – inhibitors of human CXCR6 receptor; O00574; CHO-K1 PathHunter CXCR6 beta-arrestin, luminescence; inhibition, % at 20 µM; 360,000 tested, 0.36% active; AID 602244; in the data active = inhibition above about 34%, passing the limit was not always enough;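 also: antagonist mode with CXCL16 agonist at 10 nM final; 0% = 10 nM CXCL16 with DMSO and 100% = unstimulated wells without agonist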
EBI2 antag – antagonists of human EBI2 receptor | 360,000 tested, 0.81% active | inhibition, % at 5 µM | EBI2 beta-arrestin recruitment, luminescence, 7a,25-OHC stimulated | AID 651636 | P32249; in the data active = inhibition above about 38%;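 also: enzyme fragment complementation signal reports receptor beta-arrestin coupling in cells; 0% = agonist plus DMSO wells and 100% = wells without agonist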
Target sequence (P32249 whole entry, looked up, the tested form may be a part): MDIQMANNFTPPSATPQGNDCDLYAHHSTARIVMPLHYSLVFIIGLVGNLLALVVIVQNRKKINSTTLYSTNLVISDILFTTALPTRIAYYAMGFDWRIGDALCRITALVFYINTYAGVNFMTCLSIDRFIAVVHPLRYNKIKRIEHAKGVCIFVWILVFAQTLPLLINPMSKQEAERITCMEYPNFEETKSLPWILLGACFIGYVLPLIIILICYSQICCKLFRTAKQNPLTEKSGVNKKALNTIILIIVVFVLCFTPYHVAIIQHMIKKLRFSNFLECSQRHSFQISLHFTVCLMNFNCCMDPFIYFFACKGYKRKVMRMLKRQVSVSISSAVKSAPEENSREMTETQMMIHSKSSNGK
CCR6 antagonist – antagonists of human CCR6 receptor. inhibition, % at 20 µM. P51684. 340,000 tested, 0.49% active. CHO-K1 CCR6 PathHunter beta-arrestin, luminescence, CCL20-stimulated;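 active = compounds whose inhibition of the agonist-driven luminescence signal at 20 µM reaches about 50%, limit read from the data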;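 also: cells stimulated with CCL20 at 14 nM final; plate controls were DMSO with CCL20 for no effect and DMSO without agonist for full effect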
APJ ag confirm – confirmation of human APJ apelin receptor agonists; CHO-K1 APJ PathHunter beta-arrestin, luminescence; 310 tested, 10% active; activation, % at 20 µM; shares compounds with APJ agonist;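 active = activation above 40%, taking the highest of four retests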;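 also: plate controls were DMSO wells for no effect and apelin-13 at 10 nM for full effect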
APJ antag confirm – confirmation of human APJ apelin receptor antagonists; inhibition, % at 20 µM; AID 2766; 950 tested, 66% active; APJ beta-arrestin recruitment, luminescence, antagonist mode; shares compounds with APJ antag; in the data active = inhibition above about 50%
CXCR6 antag conf – CXCR6 antagonism confirmation, single concentration; shares compounds with CXCR6 inh; CHO-K1 CXCR6 PathHunter beta-arrestin, luminescence; inhibition, % at 20 µM; 700 tested, 65% active;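 active = mean inhibition over four retests above 40%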;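 also: receptor stimulated with 10 nM CXCL16 agonist; beta-galactosidase fragment complementation upon beta-arrestin recruitment to receptor; plate controls were CXCL16 plus DMSO for no effect and DMSO without CXCL16 for full effect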
* hit, by the source's call; . = not tested or not shown.

SMILES	APJ agonist	APJ antag	CXCR6 inh	EBI2 antag	CCR6 antagonist	APJ ag confirm	others
Cc1[nH]c2c(Cl)cccc2c(=O)c1CN1CCCCCC1	-3	-7	3	-3	7	.
Cc1ccc(NC(=O)C/C(N)=N/OC(=O)Nc2ccc(C)c(Cl)c2)cc1	27*	-40	-37	2	-18	26
CCOc1ccc(/C=C/[N+](=O)[O-])c2ccccc12	16*	-24	60*	10	.	-3	CXCR6 antag conf=52*
O=C1NC(Cc2ccccc2)c2nc3cc(Cl)ccc3c(=O)n2-c2cc(Cl)ccc21 (stereo unspecified)	-3	1	.	.	.	.
NCCNc1ccc([N+](=O)[O-])c(Sc2nc3ccccc3[nH]2)c1	0	-10	-2	10	31	.
Cc1ccc(-c2nc3ncccn3c2Nc2ccccc2C)o1	-3	3	1	0	3	.
COC/C=C/C1=CC2=CC(=O)C(C)(OC(=O)c3cnc4ccccc4n3)C(=O)C2=CN1C1CCCC1 (stereo unspecified)	122*	-55	.	.	.	21
O=C(O/N=C1\C(=O)N(c2ccccc2)c2ccccc21)C1CC1	-3	5	-2	-4	1	.
O=C(Nc1ccc(N2CCN(C(=O)c3ccco3)CC2)c(Cl)c1)c1cc2ccccc2o1	17*	-45	-4	-51	-17	34
CC1CCN(CCNC(=O)c2ccc3c(=O)n(Cc4ccc(Cl)cc4)c(=S)[nH]c3c2)CC1	33*	0	1	-1	-5	9
Cc1ccccc1OCCC(=O)N1CCN(S(=O)(=O)c2ccccc2F)CC1	4	14	-1	25	-2	.
CCOC(=O)c1c(-c2ccc(C)o2)csc1NC(=S)NC(=O)N(C)C	-5	46*	44*	-12	.	.	APJ antag confirm=42;CXCR6 antag conf=62*
COc1ccc(/C=N/Nc2cc(C)nc3ccc(Br)cc23)cc1	17*	-6	-4	-14	1	37
O=S1(=O)CC(O)C(O)CS1 (stereo unspecified)	.	.	-11	-9	.	.
O=C(/C=C/c1ccc(OCCCF)cc1)Nc1ccnc(-c2ccncc2)n1	16*	-24	-7	7	-18	36
O=C(c1ccccc1F)N1CCCC(N2CCN(Cc3ccc4c(c3)OCO4)CC2)C1 (stereo unspecified)	.	.	-4	-11	.	.
COc1ccc(NC(=O)c2cccc3cccnc23)cc1S(N)(=O)=O	-1	-1	-4	5	8	.
CCOc1cccc(C(=O)Nc2ccc(NC(=O)c3cc4ccccc4o3)c(OC)c2)c1	20*	5	-1	-7	-11	20
COC(=O)C1(Cc2cc(-c3cccnc3)no2)CCN(C(=O)OC(C)(C)C)CC1	36*	-191	-27	-42	-12	32
COc1ccc(CC(=O)Nc2cccc(-c3nnc(-c4ccc(C)cc4)o3)c2)cc1OC	28*	-14	14	-21	21	24
Cc1ccc(S(=O)(=O)N2[C@H](CC(=O)Oc3ccccc3)OC[C@@H]2C(C)C)cc1	.	.	.	2	.	.
CC[n+]1c(/C=C/c2ccc(OC)c(OC)c2)ccc2ccccc21	-3	4	5	1	6	.
O=C(NCc1ccccc1)c1ccccc1	.	.	-5	-6	13	.
O=C(Cc1ccccc1)N1CCN(C(=O)c2ccc([N+](=O)[O-])cc2)CC1	-3	4	-11	10	11	.
N#CC1(NC(=O)CSc2nnc(C3CC3)n2N)CCCCC1	.	.	-5	-6	.	.
SMILES	APJ agonist	APJ antag	CXCR6 inh	EBI2 antag	CCR6 antagonist	APJ ag confirm	others
O=C(CCS(=O)(=O)c1ccc(F)cc1)Nc1nc(-c2ccccn2)cs1	4	-12	-9	-14	3	.
Clc1ccc(CN2CCc3c([nH]c4ccccc34)C2)cc1Cl	85*	-14	-3	16	14	3
CC1=C(C(=O)N2CCCCCC2)CC(CC(=O)NCC2CCCCC2)C(=O)N1Cc1ccc(F)cc1 (stereo unspecified)	.	.	3	19	.	.
CCOC(=O)c1sc(NC(=O)CN2C(=O)NC3(CC(C)CC(C)(C)C3)C2=O)cc1C (stereo unspecified)	38*	5	4	2	-15	4
COc1ccc(C(=O)O/N=C(\N)c2ccccc2Cl)cc1OC	11*	-40	-18	-12	-15	39
COc1cc(CNC(=O)OCC(C)C)cc(OC)c1OC	18*	4	-4	-2	4	6
CC[n+]1c(/C=C/N(C)c2ccccc2)n(-c2ccccc2)c2ccc(-c3nc4ccccc4s3)cc21	26*	9	14	21	22	-2
COC(=O)C1=CN(Cc2ccccc2)C=C(C(=O)OC)C1c1cc(F)ccc1F	-3	18	26	5	37	.
O=C(NNc1ccc(O)cc1)c1ccc(Br)cc1	-15	86*	70*	59*	101*	.	APJ antag confirm=139*
O=C(NCc1ccccc1)c1cc(C2COCCN2S(=O)(=O)c2cccs2)on1 (stereo unspecified)	.	.	0	-8	.	.
CCc1cc2c(=O)[nH]c(-c3ccccn3)nc2s1	-6	78*	49*	50*	87*	.	APJ antag confirm=70*;CXCR6 antag conf=69*
COc1ccc(CN2CCN(Cc3ccc4cc(F)ccc4n3)CC2CCO)c(C)c1C (stereo unspecified)	-4	9	-9	-5	19	.
Cc1ccc(S(=O)(=O)NCc2ccc(C(=O)N3CCN(c4ccc([N+](=O)[O-])cc4)CC3)cc2)cc1	19*	-18	-10	-34	3	19
CC1=NNC(=O)/C1=C\c1cn(-c2ccccc2)nc1-c1cccs1	26*	-7	1	68*	46	7
Cc1cc(C)cc(S(=O)(=O)c2cn(C)c3cc(N4CCN(C)CC4)c(F)cc3c2=O)c1	38*	14	6	-5	6	21
CC(NC(=O)Cc1ccc(NS(=O)(=O)c2cccc(C(F)(F)F)c2)cc1)c1ccccn1 (stereo unspecified)	-1	-11	-4	8	12	.
Cc1ccc(/C=N/NC(=O)CSc2nnc(-c3ccccc3)n2-c2ccc(Cl)cc2)o1	14*	-85	-11	-17	-20	43*
COc1ccc(Br)cc1S(=O)(=O)N(CC(=O)N1CCOCC1)c1ccccc1	1	-3	1	-15	5	.
CCCCCCn1nc(C(=O)N(CCOC)c2c(N)n(CCCC)c(=O)[nH]c2=O)c2ccccc2c1=O	-6	-1	2	-2	14	.
COC(=O)c1ccc(/C=C/C(=O)OCC(=O)Nc2sccc2C(N)=O)cc1	31*	-9	2	-20	-9	47*
CC1=NOC(=O)/C1=C/c1ccc(-c2ccc(Cl)cc2)o1	20*	4	64*	5	.	3
